Sampled rows, rich in hits. Any-hit rate of the full collection: about 3.8%.
MrgX1 antag: blocks BAM8-22 activation of human MrgX1 receptor. MRGX1-HEK293 calcium flux, Fluo-4, BAM8-22 antagonism; stronger effect = lower value. B-score at 10 µM. 310,000 compounds, 1.3% hits. AID 588676;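 active = calcium-response B-score plate-corrected more than 3 library SD below zero, starting fluorescence within 5 deviations, no agonist response on first addition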;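 also: peak minus trough fluorescence over baseline after final BAM8-22 challenge near maximal dose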
Target sequence (Q96LB2 whole entry, looked up): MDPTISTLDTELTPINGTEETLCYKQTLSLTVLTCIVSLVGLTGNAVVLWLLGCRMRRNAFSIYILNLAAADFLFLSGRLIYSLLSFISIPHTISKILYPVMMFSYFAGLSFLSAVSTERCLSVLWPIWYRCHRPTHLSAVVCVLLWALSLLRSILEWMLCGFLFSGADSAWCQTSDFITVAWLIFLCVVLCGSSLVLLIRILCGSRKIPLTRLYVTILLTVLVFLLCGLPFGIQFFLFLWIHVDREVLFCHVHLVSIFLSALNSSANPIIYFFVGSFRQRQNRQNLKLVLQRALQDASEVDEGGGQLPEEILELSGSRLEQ
MrgX1 agonist: human MrgX1 receptor agonism, primary screen; MrgX1-HEK293 cells, Fluo-4 calcium fluorescence, agonist mode; stronger effect = higher value; B-score at 10 µM; AID 588627; Q96LB2; 310,000 compounds, 0.44% hits;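 active = calcium response B-score plate-corrected fluorescence ratio at least 3 library SD, with starting fluorescence B-score inside 5 SD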
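System – MrgX1-expressing HEK293 cells · Incubation – cells plated overnight, dye loaded 0.5 h 37 °C, 0.5 h room temperature · Technique – kinetic Fluo-4 NW fluorescence of intracellular calcium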
RGS4 pot: potentiators or activators of RGS4 | B-score at 10 µM | HEK293 M3R/inducible RGS4, carbachol calcium flux Fluo4; stronger effect = lower value | 310,000 compounds, 0.92% hits;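 active = B-score of the integrated calcium signal more than 4 SD below the library mean, with starting fluorescence not abnormally high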;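 also: negative B-score means reduced calcium response which marks RGS4 activation or potentiation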
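Test system: HEK293 cells with stable M3R and inducible RGS4; also added: carbachol at ECmax as muscarinic agonist stimulus; schedule: dye loading 30 min 37 °C, buffer rest 30 min RT; technique: kinetic calcium fluorescence imaging with Fluo4-AM dye, 2 µM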
Lipid droplet: hepatic lipid droplet formation modulation; AML12 mouse hepatocytes, oleate lipid droplets, BODIPY imaging; inhibition, % at 6.5 µM; 240,000 compounds, 0.4% hits; AID 1656;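 active = lipid droplet intensity inhibited by at least 50%, with more than 500 cells counted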
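Assay system: AML12 hepatocytes (mouse); Probe or stimulus: oleic acid at 100 µM to induce lipid droplet formation; Dosing: compound at 6.5 µM only; Schedule: compound with oleate, overnight; Detection: fluorescence imaging, 20x objective, two fields per well; Measure: % inhibition of lipid droplet signal.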
MrgX1 allo act: human MrgX1 positive allosteric modulation, primary screen; Q96LB2; MrgX1-HEK293, Fluo-4 calcium flux, FDSS; stronger effect = higher value; B-score at 10 µM; 310,000 compounds, 0.63% hits;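 active = plate-corrected calcium response at least 3 library SD above typical, normal starting fluorescence, not activating the receptor alone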;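 also: compound read alongside a low EC10 to EC30 dose of BAM8-22 agonist; peak minus trough fluorescence over baseline measured at the second addition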
RGS4 block: inhibitors of human RGS4; B-score at 10 µM; HEK293 M3R/RGS4 inducible, Fluo-4 calcium flux; stronger effect = higher value; triggered by carbachol at its EC20; P49798; 310,000 compounds, 0.45% hits; AID 463165;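 active = B-score, a plate-corrected calcium signal, over three deviations above library mean, with baseline fluorescence within five deviations of library mean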;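 also: RGS4 expression induced by doxycycline in cells with stable M3 receptor; B-score is computed from the integrated fluorescence ratio over baseline after carbachol; higher B-score means a larger calcium signal and so more RGS4 inhibition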
Target sequence (P49798 whole entry, looked up): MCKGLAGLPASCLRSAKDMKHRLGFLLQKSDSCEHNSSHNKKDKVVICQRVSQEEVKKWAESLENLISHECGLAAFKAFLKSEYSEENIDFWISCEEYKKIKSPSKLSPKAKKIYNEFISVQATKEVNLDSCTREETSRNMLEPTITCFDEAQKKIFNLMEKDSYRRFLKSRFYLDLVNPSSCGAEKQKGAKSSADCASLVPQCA
RGS4 inh valid: RGS4 inhibitor validation; shares compounds with RGS4 block; HEK293 M3R/RGS4, carbachol calcium Fluo-4 fluorescence; carbachol added at its EC20; 0 = buffer wells, 100 = carbachol control; calcium response, % at 10 µM; 1,700 compounds, 65% hits;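 active = duplicate-averaged calcium response above the buffer-only control mean plus 5 SD of those controls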;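 also: integrated fluorescence ratio F max minus min over baseline F0; higher response in RGS4-induced cells means RGS4 inhibition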
RGS4 uninduced: checks RGS4 inhibitor effects in non-induced HEK293 M3R cells; activity (percent), % at 10 µM; 1,900 compounds, 20% hits; AID 493000; carbachol calcium Fluo-4; submaximal (EC20) carbachol stimulus; buffer wells 0%, carbachol control wells 100%; shares compounds with RGS4 block; call rule not given here;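 also: RGS4 induction absent so cells express M3R without RGS4; higher means more calcium signal and flags a non-specific hit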
M3R basal Ca ctr: signal in non-induced cells without carbachol, RGS4 inhibitor counter-screen; HEK293 M3R/RGS4 non-induced, Fluo-4 calcium, no carbachol; normalised: buffer wells 0%, carbachol wells 100%; shares compounds with RGS4 block; 1,900 compounds, 22% hits; calcium response (agonist-mode artifact), % at 10 µM;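 active = duplicate-averaged calcium rise in uninduced cells above buffer wells' mean plus 5 SD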
Active calls of the source: *.

Results for OC(COc1ccc2ccccc2c1Br)Cn1cnc(-c2ccccc2)c1 (stereo not drawn) ?
MrgX1 antag: inactive; MrgX1 agonist: inactive; RGS4 pot: inactive; Lipid droplet: -3; MrgX1 allo act: inactive; RGS4 block: 9.3*; RGS4 inh valid: 10%*; RGS4 uninduced: inactive; M3R basal Ca ctr: inactive

Results for CCOc1ncccc1C(=O)OCC(=O)c1ccc(F)cc1 ?
MrgX1 antag: inactive; MrgX1 agonist: inactive; RGS4 pot: inactive; Lipid droplet: 19; MrgX1 allo act: inactive; RGS4 block: inactive

What do the screens show for `CCCN1CCc2c(sc3nc(SC)n(-c4ccccc4)c(=O)c23)C1`?
MrgX1 antag: inactive; MrgX1 agonist: inactive; RGS4 pot: inactive; Lipid droplet: 0; MrgX1 allo act: inactive; RGS4 block: inactive

How did COC(=O)c1cc(S(=O)(=O)N(Cc2ccccc2)C(C)(C)C)c[nH]1 do in these assays?
MrgX1 antag: inactive; MrgX1 agonist: inactive; RGS4 pot: inactive; Lipid droplet: 4; MrgX1 allo act: inactive; RGS4 block: inactive

How did Cc1cc2cc(C(c3nnnn3Cc3ccccc3)N3CCc4ccccc43)c(=O)[nH]c2cc1C (stereo not drawn) do in these assays?
MrgX1 antag: inactive; MrgX1 agonist: inactive; RGS4 pot: inactive; Lipid droplet: 24; MrgX1 allo act: inactive; RGS4 block: inactive; RGS4 uninduced: inactive; M3R basal Ca ctr: 7.0%*

What do the screens show for `CCOc1ccc(C(c2c(NC(=O)c3ccccc3)sc(C)c2C)N2CCN(C)CC2)cc1` (stereo not drawn)?
MrgX1 antag: inactive; MrgX1 agonist: inactive; RGS4 pot: inactive; Lipid droplet: -28; MrgX1 allo act: inactive; RGS4 block: inactive

What do the screens show for `O=C(Cc1cccs1)N1CCC(c2nc3c(nnn3Cc3ccc(F)cc3)c(=O)[nH]2)CC1`?
MrgX1 antag: inactive; MrgX1 agonist: inactive; RGS4 pot: inactive; MrgX1 allo act: inactive; RGS4 block: inactive; RGS4 inh valid: inactive; RGS4 uninduced: inactive; M3R basal Ca ctr: inactive

What do the screens show for `Cc1cc(-c2ccccc2)nc(Oc2cccc(C(F)(F)F)c2)c1S(C)(=O)=O`?
MrgX1 antag: inactive; MrgX1 agonist: inactive; RGS4 pot: inactive; MrgX1 allo act: inactive; RGS4 block: inactive

How did C(=N\Nc1nc(Nc2ccccc2)nc(N2CCOCC2)n1)/c1c[nH]c2ccccc12 do in these assays?
MrgX1 antag: inactive; MrgX1 agonist: inactive; RGS4 pot: inactive; MrgX1 allo act: inactive; RGS4 block: inactive

Results for CNC(=S)NNC(=O)c1c(C)nc2cc(C)ccn12 ?
MrgX1 antag: inactive; MrgX1 agonist: inactive; RGS4 pot: inactive; Lipid droplet: 32; MrgX1 allo act: inactive; RGS4 block: inactive

What do the screens show for `CC(=O)Nc1cc(C(=O)N2CCc3ccccc3C2)ccc1Sc1ccc(F)cc1`?
MrgX1 antag: inactive; MrgX1 agonist: inactive; RGS4 pot: inactive; Lipid droplet: -26; MrgX1 allo act: inactive; RGS4 block: inactive

What do the screens show for `Cc1ccc(S(=O)(=O)/N=C(\Sc2ccccc2)c2ccccc2)cc1`?
MrgX1 antag: inactive; MrgX1 agonist: inactive; RGS4 pot: inactive; MrgX1 allo act: inactive; RGS4 block: 22*; RGS4 inh valid: 22%*; RGS4 uninduced: inactive; M3R basal Ca ctr: 26%*

What do the screens show for `CN1CCC(=NNC(=O)C(=O)Nc2ccccc2F)CC1`?
MrgX1 antag: inactive; MrgX1 agonist: inactive; RGS4 pot: inactive; Lipid droplet: 0; MrgX1 allo act: inactive; RGS4 block: inactive

What do the screens show for `N#Cc1cc2c(nc1SCc1cccc(Cl)c1)CCCCC2`?
MrgX1 antag: inactive; MrgX1 agonist: inactive; RGS4 pot: inactive; MrgX1 allo act: inactive; RGS4 block: inactive

Results for O=C1CCCC2=C1C(c1ccc(Cl)cc1)n1c(s/c(=C\c3ccc4ccncc4c3)c1=O)=N2 (stereo not drawn) ?
MrgX1 antag: inactive; MrgX1 agonist: inactive; RGS4 pot: inactive; Lipid droplet: 1; MrgX1 allo act: inactive; RGS4 block: 14*; RGS4 inh valid: 42%*; RGS4 uninduced: inactive; M3R basal Ca ctr: 196%*

How did Cc1cc2oc(=O)cc(CN3CCCCC3)c2cc1O do in these assays?
MrgX1 antag: inactive; MrgX1 agonist: inactive; RGS4 pot: inactive; Lipid droplet: 5; MrgX1 allo act: inactive; RGS4 block: inactive

How did O=S(=O)(Nc1nccs1)c1ccc(NCc2cc(Br)cc(Br)c2O)cc1 do in these assays?
MrgX1 antag: inactive; MrgX1 agonist: inactive; RGS4 pot: inactive; Lipid droplet: 0; MrgX1 allo act: inactive; RGS4 block: 7.8*; RGS4 inh valid: 6.0%*; RGS4 uninduced: 44%*; M3R basal Ca ctr: inactive

How did O=C1N=c2ccccc2=C1c1c(O)n(-c2cccc(F)c2)[nH]c1=O do in these assays?
MrgX1 antag: inactive; MrgX1 agonist: inactive; RGS4 pot: inactive; Lipid droplet: 12; MrgX1 allo act: inactive; RGS4 block: 7*; RGS4 inh valid: 21%*; RGS4 uninduced: inactive; M3R basal Ca ctr: inactive

What do the screens show for `COc1ccc(-c2csc(Nc3cc(C)ccn3)n2)cc1OC`?
MrgX1 antag: inactive; MrgX1 agonist: inactive; RGS4 pot: inactive; Lipid droplet: 4; MrgX1 allo act: inactive; RGS4 block: inactive; RGS4 inh valid: inactive; RGS4 uninduced: inactive; M3R basal Ca ctr: inactive

What do the screens show for `COC(=O)C1=C(CS(=O)(=O)c2ccc(OC)c(OC)c2)NC(=O)NC1c1ccc(O)c(OC)c1` (stereo not drawn)?
MrgX1 antag: inactive; MrgX1 agonist: inactive; RGS4 pot: inactive; Lipid droplet: 8; MrgX1 allo act: inactive; RGS4 block: 19*; RGS4 inh valid: 6.0%*; RGS4 uninduced: inactive; M3R basal Ca ctr: inactive

Screening results from PubChem.
